Measured values reported in ChEMBL document CHEMBL4002610, “Design, synthesis and biological activity evaluation of novel 2,6-difluorobenzamide derivatives through FtsZ inhibition” (2017).
Converted amounts (≈) assume the structure as drawn.

Experiments:
Staphylococcus aureus [1] = assay: Antibacterial activity against Staphylococcus aureus ATCC 29213 after 24 hrs by broth microdilution method; format: functional; conditions: ATCC 29213, 24 h
How it was run: (§1)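 MIC by standard broth microdilution per NCCLS guidance. Strain panel: B. subtilis ATCC9372 and S. aureus ATCC25923 as standard susceptible strains, S. aureus ATCC29213 as […], S. pyogenes PS as penicillin-susceptible, S. pneumoniae ATCC49619 as standard susceptible, alongside Gram-negative strains.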

Staphylococcus aureus [2] = assay: Antibacterial activity against Staphylococcus aureus ATCC 25923 after 24 hrs by broth microdilution method; format: functional; conditions: ATCC 25923, 24 h; how it was run: as §1
Streptococcus pneumoniae = assay: Antibacterial activity against Streptococcus pneumoniae ATCC 49619 after 24 hrs by broth microdilution method; format: functional; conditions: ATCC 49619, 24 h; how it was run: as §1
Bacillus subtilis [3] = assay: Inhibition of FtsZ in Bacillus subtilis ATCC 9372 assessed as decrease in cell division by measuring lowest compound concentration at which bacterial filamentation is observed after 5 hrs by phase-contrast light microscopy
How it was run: (§2)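 Cell division inhibition scored by cell morphology under phase-contrast light microscopy. B. subtilis ATCC9372, E. coli ATCC25922 and S. aureus ATCC25923 were exposed to compound. The lowest concentration giving filamentation (B. subtilis, E. coli) or ballooning (S. aureus) was recorded as the cell division inhibitory concentration.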

Bacillus subtilis [4] = assay: Antibacterial activity against Bacillus subtilis ATCC 9372 after 24 hrs by broth microdilution method; format: functional; conditions: ATCC 9372, 24 h; how it was run: as §1
Streptococcus pyogenes = assay: Antibacterial activity against penicillin-susceptible Streptococcus pyogenes after 24 hrs by broth microdilution method; format: functional; how it was run: as §1
Staphylococcus aureus [5] = assay: Antibacterial activity against penicillin-resistant Staphylococcus aureus clinical isolate after 24 hrs by broth microdilution method; format: functional
Pseudomonas aeruginosa = assay: Antibacterial activity against Pseudomonas aeruginosa ATCC 27853 after 24 hrs by broth microdilution method; format: functional; conditions: ATCC 27853, 24 h; how it was run: as §1
Escherichia coli = assay: Antibacterial activity against Escherichia coli ATCC 25922 after 24 hrs by broth microdilution method; format: functional; conditions: ATCC 25922, 24 h; how it was run: as §1
[6] = tested on: Escherichia coli ATCC 25922; assay: Inhibition of FtsZ in Escherichia coli ATCC 25922 assessed as decrease in cell division by measuring lowest compound concentration at which bacterial filamentation is observed after 5 hrs by phase-contrast light microscopy; how it was run: as §2
[7] = biological target: T1, Cell division protein FtsZ (Staphylococcus aureus) (UniProt P0A031); assay: Inhibition of FtsZ in Staphylococcus aureus ATCC 25923 assessed as decrease in cell division by measuring lowest compound concentration at which bacterial ballooning is observed after 5 hrs by phase-contrast light microscopy; how it was run: as §2
T1 sequence (whole entry): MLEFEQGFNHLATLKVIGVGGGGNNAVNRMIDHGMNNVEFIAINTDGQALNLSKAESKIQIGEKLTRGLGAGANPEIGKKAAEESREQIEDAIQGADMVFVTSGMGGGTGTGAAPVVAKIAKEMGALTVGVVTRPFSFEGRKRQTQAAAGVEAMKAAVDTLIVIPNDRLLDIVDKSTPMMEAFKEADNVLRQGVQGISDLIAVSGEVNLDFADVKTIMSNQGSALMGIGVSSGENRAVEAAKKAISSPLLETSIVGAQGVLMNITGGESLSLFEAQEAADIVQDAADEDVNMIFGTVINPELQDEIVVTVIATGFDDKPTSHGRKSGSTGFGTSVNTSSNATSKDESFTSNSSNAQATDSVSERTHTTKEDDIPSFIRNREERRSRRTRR

SMILES | MIC (Staphylococcus aureus [1]) [µg/mL] | MIC (Staphylococcus aureus [2]) [µg/mL] | MIC (Streptococcus pneumoniae) [µg/mL] | INH (Bacillus subtilis [3]) [µg/mL] | MIC (Bacillus subtilis [4]) [µg/mL] | MIC (Streptococcus pyogenes) [µg/mL] | MIC (Staphylococcus aureus [5]) [µg/mL] | MIC (Pseudomonas aeruginosa) [µg/mL] | MIC (Escherichia coli) [µg/mL] | INH [6] [µg/mL] | INH [7] [µg/mL]
NC(=O)c1c(F)ccc(OCCCCCn2cnc3cc([N+](=O)[O-])ccc32)c1F | 1020 (≈ 2530 µM) | 512 (≈ 1270 µM) | 512 (≈ 1270 µM) | 32 | 512 (≈ 1270 µM) | 1020 (≈ 2530 µM) | 2050 (≈ 5060 µM) | 512 (≈ 1270 µM) | 512 (≈ 1270 µM) | 256 | –
NC(=O)c1c(F)ccc(OCCCn2cnc3ccccc32)c1F | 512 (≈ 1550 µM) | 1020 (≈ 3090 µM) | 512 (≈ 1550 µM) | 512 | 1020 (≈ 3090 µM) | 1020 (≈ 3090 µM) | 1020 (≈ 3090 µM) | 512 (≈ 1550 µM) | 512 (≈ 1550 µM) | 512 | 256
CCOCCC(=O)COc1ccc(F)c(C(N)=O)c1F | 128 (≈ 446 µM) | 64 (≈ 223 µM) | 128 (≈ 446 µM) | 32 | 64 (≈ 223 µM) | > 128 | 256 (≈ 891 µM) | 128 (≈ 446 µM) | 256 (≈ 891 µM) | 64 | 128
NC(=O)c1c(F)ccc(OCc2nc3cc([N+](=O)[O-])ccc3[nH]2)c1F | 256 (≈ 735 µM) | 512 (≈ 1470 µM) | 256 (≈ 735 µM) | 64 | 64 (≈ 184 µM) | 1020 (≈ 2940 µM) | 512 (≈ 1470 µM) | 256 (≈ 735 µM) | 512 (≈ 1470 µM) | 128 | 128
NC(=O)c1c(F)ccc(OCCCCCCn2cnc3ccccc32)c1F | 256 (≈ 686 µM) | 512 (≈ 1370 µM) | 256 (≈ 686 µM) | 128 | 256 (≈ 686 µM) | 512 (≈ 1370 µM) | 1020 (≈ 2740 µM) | 512 (≈ 1370 µM) | 512 (≈ 1370 µM) | 256 | 128
NC(=O)c1c(F)ccc(OCCCCl)c1F | 32 (≈ 128 µM) | 16 (≈ 64.1 µM) | > 128 | 16 | 32 (≈ 128 µM) | 128 (≈ 513 µM) | 32 (≈ 128 µM) | 128 (≈ 513 µM) | 128 (≈ 513 µM) | 64 | 32
CCC(C)Oc1ccc(F)c(C(N)=O)c1F (stereo not given) | 128 (≈ 558 µM) | 64 (≈ 279 µM) | 128 (≈ 558 µM) | 128 | 128 (≈ 558 µM) | > 128 | 128 (≈ 558 µM) | 128 (≈ 558 µM) | 128 (≈ 558 µM) | 64 | 32
NC(=O)c1c(F)ccc(OCCCCCCBr)c1F | 2 (≈ 5.95 µM) | 1 (≈ 2.97 µM) | > 128 | 0.5 | 1 (≈ 2.97 µM) | 64 (≈ 190 µM) | 2 (≈ 5.95 µM) | 128 (≈ 381 µM) | 128 (≈ 381 µM) | 64 | 1
NC(=O)c1c(F)ccc(OCCCCBr)c1F | 32 (≈ 104 µM) | 4 (≈ 13 µM) | > 128 | 1 | 4 (≈ 13 µM) | 128 (≈ 415 µM) | 8 (≈ 26 µM) | 128 (≈ 415 µM) | 128 (≈ 415 µM) | 64 | 4
NC(=O)c1c(F)ccc(OC2CCCCC2)c1F | 256 (≈ 1000 µM) | 128 (≈ 501 µM) | 128 (≈ 501 µM) | 64 | 64 (≈ 251 µM) | > 128 | 256 (≈ 1000 µM) | 128 (≈ 501 µM) | 128 (≈ 501 µM) | 64 | 128
NC(=O)c1c(F)ccc(OC2CCCC2)c1F | 256 (≈ 1060 µM) | 256 (≈ 1060 µM) | 128 (≈ 531 µM) | 256 | 512 (≈ 2120 µM) | > 128 | 512 (≈ 2120 µM) | 128 (≈ 531 µM) | 128 (≈ 531 µM) | 64 | 256
NC(=O)c1c(F)ccc(OCCCBr)c1F | 32 (≈ 109 µM) | 16 (≈ 54.4 µM) | > 128 | 16 | 32 (≈ 109 µM) | 64 (≈ 218 µM) | 32 (≈ 109 µM) | 128 (≈ 435 µM) | 128 (≈ 435 µM) | 64 | 16
CCOC(=O)COc1ccc(F)c(C(N)=O)c1F | 256 (≈ 988 µM) | 128 (≈ 494 µM) | 128 (≈ 494 µM) | 32 | 64 (≈ 247 µM) | > 128 | 256 (≈ 988 µM) | 128 (≈ 494 µM) | 128 (≈ 494 µM) | 64 | 64
COc1cc(/C=C/C(=O)CC(=O)/C=C/c2ccc(O)c(OC)c2)ccc1O [CURCUMIN] | 4100 (≈ 11100 µM) | 2050 (≈ 5560 µM) | > 4100 | 16 | 32 (≈ 86.9 µM) | > 4100 | 4100 (≈ 11100 µM) | 4100 (≈ 11100 µM) | 512 (≈ 1390 µM) | 256 | 1020
NC(=O)c1c(F)ccc(OCCn2cnc3cc([N+](=O)[O-])ccc32)c1F | 512 (≈ 1410 µM) | 256 (≈ 707 µM) | 256 (≈ 707 µM) | 32 | 64 (≈ 177 µM) | 512 (≈ 1410 µM) | 1020 (≈ 2830 µM) | 512 (≈ 1410 µM) | 256 (≈ 707 µM) | 128 | 256
NC(=O)c1c(F)ccc(OCCCCCBr)c1F | 16 (≈ 49.7 µM) | 8 (≈ 24.8 µM) | 128 (≈ 397 µM) | 2 | 16 (≈ 49.7 µM) | 128 (≈ 397 µM) | 16 (≈ 49.7 µM) | 256 (≈ 795 µM) | 256 (≈ 795 µM) | 64 | 4
NC(=O)c1c(F)ccc(OCCCCCCCl)c1F | 16 (≈ 54.8 µM) | 2 (≈ 6.86 µM) | 128 (≈ 439 µM) | 0.25 | 0.5 (≈ 1.71 µM) | > 128 | 8 (≈ 27.4 µM) | 256 (≈ 878 µM) | 256 (≈ 878 µM) | 128 | 0.5
NC(=O)c1c(F)ccc(OCCCn2cnc3cc([N+](=O)[O-])ccc32)c1F | 512 (≈ 1360 µM) | 1020 (≈ 2720 µM) | 512 (≈ 1360 µM) | 128 | 256 (≈ 680 µM) | 512 (≈ 1360 µM) | 1020 (≈ 2720 µM) | 512 (≈ 1360 µM) | 1020 (≈ 2720 µM) | 512 | 1020
NC(=O)c1c(F)ccc(O)c1F | 512 (≈ 2960 µM) | 1020 (≈ 5920 µM) | 4100 (≈ 23700 µM) | 1020 | 1020 (≈ 5920 µM) | > 4100 | 1020 (≈ 5920 µM) | 512 (≈ 2960 µM) | 512 (≈ 2960 µM) | 512 | 2050
CC(C)Oc1ccc(F)c(C(N)=O)c1F | 256 (≈ 1190 µM) | 256 (≈ 1190 µM) | 128 (≈ 595 µM) | 128 | 256 (≈ 1190 µM) | > 128 | 256 (≈ 1190 µM) | 128 (≈ 595 µM) | 256 (≈ 1190 µM) | 64 | 128
CCCCC(CC)COc1ccc(F)c(C(N)=O)c1F (stereo not given) | 8 (≈ 28 µM) | 1 (≈ 3.5 µM) | 64 (≈ 224 µM) | 0.125 | 0.25 (≈ 0.876 µM) | > 128 | 8 (≈ 28 µM) | 128 (≈ 449 µM) | 256 (≈ 897 µM) | 64 | 0.25
NC(=O)c1c(F)ccc(OCCCCCCl)c1F | 32 (≈ 115 µM) | 16 (≈ 57.6 µM) | 128 (≈ 461 µM) | 2 | 4 (≈ 14.4 µM) | 64 (≈ 230 µM) | 16 (≈ 57.6 µM) | 128 (≈ 461 µM) | 128 (≈ 461 µM) | 64 | 16
NC(=O)c1c(F)ccc(OCCCCCl)c1F | 8 (≈ 30.3 µM) | 8 (≈ 30.3 µM) | 128 (≈ 485 µM) | 2 | 4 (≈ 15.2 µM) | 64 (≈ 243 µM) | 8 (≈ 30.3 µM) | 128 (≈ 485 µM) | 128 (≈ 485 µM) | 64 | 4
NC(=O)c1c(F)ccc(OCCBr)c1F | 64 (≈ 229 µM) | 16 (≈ 57.1 µM) | > 128 | 2 | 16 (≈ 57.1 µM) | 64 (≈ 229 µM) | 32 (≈ 114 µM) | 128 (≈ 457 µM) | 128 (≈ 457 µM) | 32 | 16
CC(C)CCOc1ccc(F)c(C(N)=O)c1F | 16 (≈ 65.8 µM) | 64 (≈ 263 µM) | 128 (≈ 526 µM) | 4 | 8 (≈ 32.9 µM) | > 128 | 16 (≈ 65.8 µM) | 128 (≈ 526 µM) | 128 (≈ 526 µM) | 64 | 4
CC(C)COc1ccc(F)c(C(N)=O)c1F | 128 (≈ 558 µM) | 32 (≈ 140 µM) | 128 (≈ 558 µM) | 32 | 64 (≈ 279 µM) | > 128 | 64 (≈ 279 µM) | 128 (≈ 558 µM) | 256 (≈ 1120 µM) | 64 | 16
